Tests used:
[1] = Drug metabolism in rat hepatocytes assessed as formation of (2S,3S,4S,5R,6R)-3,4,5-trihydroxy-6-(5-(4-((6-methoxy-1-methyl-1H-benzo[d]imidazol-2-yl)methoxy)benzyl)-2,4-dioxothiazolidin-3-yl)tetrahydro-2H-pyran-2-carboxylic acid at 30 uM after 3 hrs by radio-HPLC/LC-MS/MS analysis; type: ADME, cell-based, Hepatocyte
Liver microsome [2] = test: Drug metabolism in Sprague-Dawley rat liver microsomes assessed as formation of 3-(4-((6-methoxy-1-methyl-1H-benzo[d]imidazol-2-yl)methoxy)phenyl)-2-(methylsulfinyl)propanamide at 20 uM after 2 hrs by radio-HPLC/LC-MS/MS analysis in presence of NADPH-generating system/SAM; type: ADME
Cytochrome P450 2C19 [3] = target: T1, Cytochrome P450 2C19 (Homo sapiens, UniProt P33261); test: Activity of human CYP2C19 expressed in microsomes isolated from baculovirus infected insect cell assessed as enzyme-mediated 5-(4-((6-methoxy-1H-benzo[d]imidazol-2-yl)methoxy)benzyl)thiazolidine-2,4-dione formation at 20 uM after 2 hrs by radio-HPLC/LC-MS/MS analysis in presence of NADPH-generating system and NADPH-generating system/SAM; type: ADME
T1 sequence (P33261 whole entry): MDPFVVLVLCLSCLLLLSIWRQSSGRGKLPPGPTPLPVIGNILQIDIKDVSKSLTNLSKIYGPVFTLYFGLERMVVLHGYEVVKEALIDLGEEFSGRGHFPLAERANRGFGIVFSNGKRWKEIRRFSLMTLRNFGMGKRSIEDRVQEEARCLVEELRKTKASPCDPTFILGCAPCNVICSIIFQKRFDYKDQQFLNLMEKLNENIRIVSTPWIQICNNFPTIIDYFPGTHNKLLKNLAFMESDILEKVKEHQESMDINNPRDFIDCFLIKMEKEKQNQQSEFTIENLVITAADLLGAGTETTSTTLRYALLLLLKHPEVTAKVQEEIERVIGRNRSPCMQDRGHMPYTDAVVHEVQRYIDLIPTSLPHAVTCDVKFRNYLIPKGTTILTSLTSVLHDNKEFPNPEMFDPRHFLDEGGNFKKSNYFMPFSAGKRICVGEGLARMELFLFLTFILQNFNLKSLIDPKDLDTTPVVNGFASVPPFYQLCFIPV
Summary of the method: (§1)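 Baculovirus/insect-cell microsomes expressing single human CYPs, 1 mg/ml protein, with 50 mM potassium phosphate (pH 7.4) or 100 mM Tris-HCl (pH 7.5). NADPH-generating system: 2 mM NADP⁺, 20 mM glucose 6-phosphate, 2 units/ml G6PDH, 10 mM MgCl₂. [¹⁴C]rivoglitazone at 20 μM, 2 h at 37°C with shaking. Control used insect-cell control supersomes. Stopped with acetonitrile; supernatant concentrated under nitrogen; metabolites analysed by radio-HPLC, LC-MS and LC-MS/MS.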

Cytochrome P450 2C8 [4] = target: T2, Cytochrome P450 2C8 (Homo sapiens, UniProt P10632); test: Activity of human CYP2C8 expressed in microsomes isolated from baculovirus infected insect cell assessed as enzyme-mediated 5-hydroxy-5-(4-((6-methoxy-1-methyl-1H-benzo[d]imidazol-2-yl)methoxy)benzyl)thiazolidine-2,4-dione formation at 20 uM after 2 hrs by radio-HPLC/LC-MS/MS analysis in presence of NADPH-generating system and NADPH-generating system/SAM; type: ADME; summary of the method: as §1
T2 sequence (P10632 whole entry): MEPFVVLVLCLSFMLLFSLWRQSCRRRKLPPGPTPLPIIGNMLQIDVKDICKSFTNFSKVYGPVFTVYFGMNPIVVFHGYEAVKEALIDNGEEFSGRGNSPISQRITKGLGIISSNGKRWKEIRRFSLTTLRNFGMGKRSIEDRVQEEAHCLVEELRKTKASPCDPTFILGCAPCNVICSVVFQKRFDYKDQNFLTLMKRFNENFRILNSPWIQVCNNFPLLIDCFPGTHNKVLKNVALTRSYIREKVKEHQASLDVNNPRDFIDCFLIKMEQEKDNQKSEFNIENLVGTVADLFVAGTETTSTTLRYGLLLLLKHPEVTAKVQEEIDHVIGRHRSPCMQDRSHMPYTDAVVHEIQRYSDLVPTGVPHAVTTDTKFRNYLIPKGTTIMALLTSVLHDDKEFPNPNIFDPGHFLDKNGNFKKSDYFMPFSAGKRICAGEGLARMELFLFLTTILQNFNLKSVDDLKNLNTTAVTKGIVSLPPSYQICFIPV

Cytochrome P450 2C9 = Cytochrome P450 2C9 (Homo sapiens, UniProt P11712); test: Activity of human CYP2C9 expressed in microsomes isolated from baculovirus infected insect cell assessed as enzyme-mediated 3-(4-((6-methoxy-1-methyl-1H-benzo[d]imidazol-2-yl)methoxy)phenyl)-2-(methylsulfinyl)propanamide formation at 20 uM after 2 hrs by radio-HPLC/LC-MS/MS analysis in presence of NADPH-generating system/SAM; type: ADME
Cytochrome P450 2C9, sequence (P11712 whole entry): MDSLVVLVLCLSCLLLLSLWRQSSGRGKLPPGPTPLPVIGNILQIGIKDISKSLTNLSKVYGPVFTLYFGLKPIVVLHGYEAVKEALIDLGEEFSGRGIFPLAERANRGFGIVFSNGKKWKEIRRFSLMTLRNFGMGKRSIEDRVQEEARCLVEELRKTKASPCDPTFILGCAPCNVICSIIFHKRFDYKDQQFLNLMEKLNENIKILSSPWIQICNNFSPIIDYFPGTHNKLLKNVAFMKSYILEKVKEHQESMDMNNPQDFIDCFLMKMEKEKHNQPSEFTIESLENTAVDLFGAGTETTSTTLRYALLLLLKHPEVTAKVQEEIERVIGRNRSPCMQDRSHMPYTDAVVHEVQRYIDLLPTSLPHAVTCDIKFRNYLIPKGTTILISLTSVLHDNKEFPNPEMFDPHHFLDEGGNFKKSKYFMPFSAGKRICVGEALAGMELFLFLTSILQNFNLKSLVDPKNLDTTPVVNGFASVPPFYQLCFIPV

Liver microsome [5] = test: Drug metabolism in human liver microsomes assessed as formation of 5-hydroxy-5-(4-((6-methoxy-1-methyl-1H-benzo[d]imidazol-2-yl)methoxy)benzyl)thiazolidine-2,4-dione at 20 uM after 2 hrs by radio-HPLC/LC-MS/MS analysis in presence of NADPH-generating system and NADPH-generating system/SAM; type: ADME
Cytochrome P450 2C8 [6] = target: T2, Cytochrome P450 2C8; test: (§2) Activity of human CYP2C8 expressed in microsomes isolated from baculovirus infected insect cell assessed as enzyme-mediated (2S,3S,4S,5R,6R)-3,4,5-trihydroxy-6-(5-(4-((6-methoxy-1-methyl-1H-benzo[d]imidazol-2-yl)methoxy)benzyl)-2,4-dioxothiazolidin-3-yl)tetrahydro-2H-pyran-2-carboxylic acid formation at 20 uM after 2 hrs by radio-HPLC/LC-MS/MS analysis in presence of UDPGA and UDPGA/SAM; type: ADME
[7] = target: T3, UDP-glucuronosyltransferase 2B7 (Homo sapiens, UniProt P16662); test: as §2, with “human UGT2B7” for “human CYP2C8”, “after 4” for “after 2”; type: ADME
T3 sequence (P16662 whole entry): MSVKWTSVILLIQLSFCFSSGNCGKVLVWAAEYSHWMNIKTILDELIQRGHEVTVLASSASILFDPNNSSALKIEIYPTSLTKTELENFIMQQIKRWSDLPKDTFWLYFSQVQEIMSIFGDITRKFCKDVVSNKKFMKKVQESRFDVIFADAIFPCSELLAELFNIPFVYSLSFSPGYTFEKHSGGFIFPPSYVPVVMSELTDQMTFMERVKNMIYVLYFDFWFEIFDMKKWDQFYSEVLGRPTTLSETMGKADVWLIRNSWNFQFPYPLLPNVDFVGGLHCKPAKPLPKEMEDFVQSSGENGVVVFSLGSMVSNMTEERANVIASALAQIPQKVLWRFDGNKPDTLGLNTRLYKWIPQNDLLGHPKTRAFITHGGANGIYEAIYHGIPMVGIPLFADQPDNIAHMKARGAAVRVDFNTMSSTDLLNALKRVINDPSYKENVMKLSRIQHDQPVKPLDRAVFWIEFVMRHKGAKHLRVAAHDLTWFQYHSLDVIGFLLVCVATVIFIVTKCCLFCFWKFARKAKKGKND

Cytochrome P450 2D6 [8] = target: T4, Cytochrome P450 2D6 (Homo sapiens, UniProt P10635); test: Activity of human CYP2D6 expressed in microsomes isolated from baculovirus infected insect cell assessed as enzyme-mediated (2S,3S,4S,5R,6R)-6-((1-carboxy-2-(4-((6-methoxy-1-methyl-1H-benzo[d]imidazol-2-yl)methoxy)phenyl)ethylthio)carbonylamino)-3,4,5-trihydroxytetrahydro-2H-pyran-2-carboxylic acid formation at 20 uM after 2 hrs by radio-HPLC/LC-MS/MS analysis in presence of NADPH-generating system/SAM; type: ADME
T4 sequence (P10635 whole entry): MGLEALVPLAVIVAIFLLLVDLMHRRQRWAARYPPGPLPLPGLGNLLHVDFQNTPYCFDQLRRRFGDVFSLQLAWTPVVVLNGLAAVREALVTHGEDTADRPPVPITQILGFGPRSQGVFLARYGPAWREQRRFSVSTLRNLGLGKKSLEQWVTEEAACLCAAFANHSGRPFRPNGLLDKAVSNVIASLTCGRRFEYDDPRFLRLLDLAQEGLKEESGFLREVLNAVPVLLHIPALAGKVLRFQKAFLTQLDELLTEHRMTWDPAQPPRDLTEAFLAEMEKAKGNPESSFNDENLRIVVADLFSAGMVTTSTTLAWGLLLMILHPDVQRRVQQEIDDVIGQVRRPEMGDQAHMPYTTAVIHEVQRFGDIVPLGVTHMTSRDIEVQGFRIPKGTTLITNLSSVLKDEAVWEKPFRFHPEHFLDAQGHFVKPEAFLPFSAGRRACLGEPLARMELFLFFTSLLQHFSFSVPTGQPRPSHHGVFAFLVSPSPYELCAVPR

Cytochrome P450 2D6 [9] = target: T4, Cytochrome P450 2D6; test: Activity of human CYP2D6 expressed in microsomes isolated from baculovirus infected insect cell assessed as enzyme-mediated 3-(4-((6-methoxy-1-methyl-1H-benzo[d]imidazol-2-yl)methoxy)phenyl)-2-(methylthio)propanamide formation at 20 uM after 2 hrs by radio-HPLC/LC-MS/MS analysis in presence of NADPH-generating system/SAM; type: ADME
Cytochrome P450 2C19 [10] = target: T1, Cytochrome P450 2C19; test: Activity of human CYP2C19 expressed in microsomes isolated from baculovirus infected insect cell assessed as enzyme-mediated 2-amino-3-((1-carboxy-2-(4-((6-methoxy-1-methyl-1H-benzo[d]imidazol-2-yl)methoxy)phenyl)ethyl)disulfanyl)propanoic acid formation at 20 uM after 2 hrs by radio-HPLC/LC-MS/MS analysis; type: ADME; summary of the method: as §1
[11] = Drug metabolism in monkey hepatocytes assessed as formation of 3-(4-((6-methoxy-1-methyl-1H-benzo[d]imidazol-2-yl)methoxy)phenyl)-2-(methylthio)propanoic acid at 30 uM after 3 hrs by radio-HPLC/LC-MS/MS analysis in presence of NADPH-generating system/SAM and UDPGA/SAM; settings: cynomolgus monkey

Drug metabolism [1]: metabolite_detected
Drug metabolism (Liver microsome [2]): metabolite_detected
Drug metabolism (Cytochrome P450 2C19 [3]): metabolite_detected
Drug metabolism (Cytochrome P450 2C8 [4]): metabolite_detected
Drug metabolism (Cytochrome P450 2C9): metabolite_not_detected
Drug metabolism (Liver microsome [5]): metabolite_detected
Drug metabolism (Cytochrome P450 2C8 [6]): metabolite_not_detected
Drug metabolism [7]: metabolite_detected
Drug metabolism (Cytochrome P450 2D6 [8]): metabolite_not_detected
Drug metabolism (Cytochrome P450 2D6 [9]): metabolite_not_detected
Drug metabolism (Cytochrome P450 2C19 [10]): metabolite_not_detected
Drug metabolism [11]: metabolite_not_detected
SMILES: COc1ccc2nc(COc3ccc(C[14CH]4SC(=O)NC4=O)cc3)n(C)c2c1.Cl (racemic)

Source: ChEMBL document CHEMBL3526048, “In vitro metabolism of rivoglitazone, a novel peroxisome proliferator-activated receptor γ agonist, in rat, monkey, and human liver microsomes and freshly isolated hepatocytes” (Drug Metab Dispos, 2011)
